According to ChEMBL document CHEMBL1177835, “A note to the biological activity of benzoxazine derivatives containing the thioxo group” (Eur J Med Chem, 2010):
In brackets after ≈: the same amount, converted by molar mass.

Columns and labels:
Mycobacterium kansasii [1] = assay: Antimycobacterial activity against Mycobacterium kansasii CNCTC My 235/80 after 14 days by microdilution method; assay type: functional; settings: CNCTC My 235/80, 336 h
Method in brief: (§1)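 Dilution micromethod for MIC; compounds added to medium as DMSO solutions. Each strain also inoculated onto Löwenstein–Jensen medium to control inoculum sterility and growth. Strain 6509/96 is a clinical isolate; CNCTC strains from the Czech national type culture collection.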

K562 = assay: Antiproliferative activity against human K562 cells after 72 hrs by celltiter-blue assay; assay type: functional, cell-based
Method in brief: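 K-562 grown in RPMI 1640 with ultraglutamine, gentamicin, 10% heat-inactivated FBS at 37 °C; about 10,000 cells/well. Compounds dissolved in DMSO and diluted in DMEM, incubated 72 h at 37 °C, 5% CO2. Viability read by CellTiter-Blue resazurin reduction. GI50 taken where the dose-response curve crosses 50% of untreated control.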

Mycobacterium kansasii [2] = assay: Antimycobacterial activity against Mycobacterium kansasii 6509/96 after 14 days by microdilution method; assay type: functional; settings: 6509/96, 336 h; method in brief: as §1
Mycobacterium kansasii [3] = assay: Antimycobacterial activity against Mycobacterium kansasii 6509/96 after 21 days by microdilution method; assay type: functional; settings: 6509/96, 504 h; method in brief: as §1
HUVEC = assay: Antiproliferative activity against HUVEC after 72 hrs by using methylene blue staining; assay type: cell-based; settings: human
Method in brief: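 HUVEC in culture medium with ultraglutamine, gentamicin, 10% heat-inactivated FBS, 37 °C. Harvested in log phase by trypsinization; about 10,000 cells/well. Compounds in DMSO, diluted in DMEM, incubated 72 h at 37 °C, 5% CO2. Cells then glutaraldehyde-fixed, stained with 0.05% methylene blue for 15 min, eluted with 0.33 N HCl, OD 660 nm. GI50 taken at 50% intersection versus untreated control.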

[4] = system: Mycobacterium tuberculosis; assay: Antimycobacterial activity against Mycobacterium tuberculosis CNCTC My 331/88 after 14 days by microdilution method; assay type: functional; settings: CNCTC My 331/88, 336 h
Method in brief: (§2)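 MIC determined by a dilution micromethod. Strains came from the Czech National Collection of Type Cultures, Prague. Compounds were added to the medium as DMSO solutions. Each inoculum was also plated in parallel on Löwenstein–Jensen medium to check its sterility and growth. The M. avium strain is identical with ATCC 25291 and resistant to INH.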

Mycobacterium kansasii [5] = assay: Antimycobacterial activity against Mycobacterium kansasii CNCTC My 235/80 after 21 days by microdilution method; assay type: functional; settings: CNCTC My 235/80, 504 h; method in brief: as §1
Mycobacterium avium [6] = assay: Antimycobacterial activity against Mycobacterium avium CNCTC My 330/88 after 21 days by microdilution method; assay type: functional; settings: CNCTC My 330/88, 504 h; method in brief: as §2
[7] = system: Mycobacterium tuberculosis; assay: Antimycobacterial activity against Mycobacterium tuberculosis CNCTC My 331/88 after 21 days by microdilution method; assay type: functional; settings: CNCTC My 331/88, 504 h; method in brief: as §2
HeLa = assay: Cytotoxicity against human HeLa cells after 72 hrs by using methylene blue staining; assay type: functional, cell-based
Method in brief: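 HeLa cells in RPMI 1640 with supplements, preincubated 48 h without compound. Compound dilutions were then applied to subconfluent monolayers for 72 h at 37 °C, 5% CO2. Cells were glutaraldehyde-fixed, stained with 0.05% methylene blue, eluted with 0.33 N HCl and read at OD 660 nm. CC50 taken at 50% intersection versus negative control.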

Mycobacterium avium [8] = assay: Antimycobacterial activity against Mycobacterium avium CNCTC My 330/88 after 14 days by microdilution method; assay type: functional; settings: CNCTC My 330/88, 336 h; method in brief: as §2

Structure (SMILES) | MIC (Mycobacterium kansasii [1]) | Activity (K562) | MIC (Mycobacterium kansasii [2]) | MIC (Mycobacterium kansasii [3]) | Activity (HUVEC) | MIC [4] | MIC (Mycobacterium kansasii [5]) | MIC (Mycobacterium avium [6]) | MIC [7] | Activity (HeLa) | MIC (Mycobacterium avium [8])
O=c1oc2ccc(Br)cc2c(=O)n1Cc1ccccc1 | 62.5 µM (≈ 20.8 µg/mL) | Toxic | 62.5 µM (≈ 20.8 µg/mL) | 125 µM (≈ 41.5 µg/mL) | Toxic | 62.5 µM (≈ 20.8 µg/mL) | 125 µM (≈ 41.5 µg/mL) | 62.5 µM (≈ 20.8 µg/mL) | 62.5 µM (≈ 20.8 µg/mL) | Toxic | 62.5 µM (≈ 20.8 µg/mL)
NNC(=O)c1ccncc1 [ISONIAZID] | > 250 µM |  | 8 µM (≈ 1.1 µg/mL) | 8 µM (≈ 1.1 µg/mL) |  | 1 µM (≈ 0.137 µg/mL) | > 250 µM | > 250 µM | 1 µM (≈ 0.137 µg/mL) |  | > 250 µM
O=c1oc2ccc(Br)cc2c(=O)n1Cc1ccc(Cl)c(Cl)c1 | 62.5 µM (≈ 25.1 µg/mL) | Toxic | 62.5 µM (≈ 25.1 µg/mL) | 62.5 µM (≈ 25.1 µg/mL) | Toxic | 32 µM (≈ 12.8 µg/mL) | 62.5 µM (≈ 25.1 µg/mL) | 32 µM (≈ 12.8 µg/mL) | 32 µM (≈ 12.8 µg/mL) | Toxic | 32 µM (≈ 12.8 µg/mL)
S=c1oc2ccccc2c(=S)n1Cc1ccccc1 | 2 µM (≈ 0.571 µg/mL) |  | 1 µM (≈ 0.285 µg/mL) | 2 µM (≈ 0.571 µg/mL) |  | 1 µM (≈ 0.285 µg/mL) | 2 µM (≈ 0.571 µg/mL) | 1 µM (≈ 0.285 µg/mL) | 1 µM (≈ 0.285 µg/mL) |  | 1 µM (≈ 0.285 µg/mL)
Cc1ccc2oc(=O)n(Cc3ccccc3)c(=S)c2c1 | 1 µM (≈ 0.283 µg/mL) | Toxic | 1 µM (≈ 0.283 µg/mL) | 2 µM (≈ 0.567 µg/mL) | Toxic | 1 µM (≈ 0.283 µg/mL) | 2 µM (≈ 0.567 µg/mL) | 2 µM (≈ 0.567 µg/mL) | 1 µM (≈ 0.283 µg/mL) | Toxic | 2 µM (≈ 0.567 µg/mL)
O=c1oc2ccccc2c(=O)n1Cc1ccc(Cl)c(Cl)c1 | 62.5 µM (≈ 20.1 µg/mL) | Toxic | 62.5 µM (≈ 20.1 µg/mL) | 62.5 µM (≈ 20.1 µg/mL) | Toxic | 32 µM (≈ 10.3 µg/mL) | 62.5 µM (≈ 20.1 µg/mL) | 32 µM (≈ 10.3 µg/mL) | 32 µM (≈ 10.3 µg/mL) | Toxic | 32 µM (≈ 10.3 µg/mL)
CO[C@H]1/C=C/O[C@@]2(C)Oc3c(C)c(O)c4c(O)c(c(/C=N/N5CCN(C)CC5)c(O)c4c3C2=O)NC(=O)/C(C)=C\C=C\[C@H](C)[C@H](O)[C@@H](C)[C@@H](O)[C@@H](C)[C@H](OC(C)=O)[C@@H]1C [RIFAMPIN] | 0.25 µM (≈ 0.206 µg/mL) |  | 0.125 µM (≈ 0.103 µg/mL) | 0.25 µM (≈ 0.206 µg/mL) |  | 0.25 µM (≈ 0.206 µg/mL) | 0.25 µM (≈ 0.206 µg/mL) | 65 µM (≈ 53.5 µg/mL) | 0.5 µM (≈ 0.411 µg/mL) |  | 16 µM (≈ 13.2 µg/mL)
O=c1oc2ccc(Cl)cc2c(=O)n1Cc1ccccc1 | 32 µM (≈ 9.21 µg/mL) | Toxic | 125 µM (≈ 36 µg/mL) | 125 µM (≈ 36 µg/mL) | Toxic | 62.5 µM (≈ 18 µg/mL) | 62.5 µM (≈ 18 µg/mL) | 62.5 µM (≈ 18 µg/mL) | 125 µM (≈ 36 µg/mL) | Toxic | 32 µM (≈ 9.21 µg/mL)
Cc1ccc2oc(=O)n(Cc3ccccc3)c(=O)c2c1 | 62.5 µM (≈ 16.7 µg/mL) | Toxic | 62.5 µM (≈ 16.7 µg/mL) | 125 µM (≈ 33.4 µg/mL) | Toxic | 32 µM (≈ 8.55 µg/mL) | 62.5 µM (≈ 16.7 µg/mL) | 62.5 µM (≈ 16.7 µg/mL) | 62.5 µM (≈ 16.7 µg/mL) | Toxic | 32 µM (≈ 8.55 µg/mL)
O=c1oc2ccc(Br)cc2c(=S)n1Cc1ccccc1 | 8 µM (≈ 2.79 µg/mL) | Toxic | 4 µM (≈ 1.39 µg/mL) | 8 µM (≈ 2.79 µg/mL) | Toxic | 1 µM (≈ 0.348 µg/mL) | 8 µM (≈ 2.79 µg/mL) | 8 µM (≈ 2.79 µg/mL) | 2 µM (≈ 0.696 µg/mL) | Toxic | 8 µM (≈ 2.79 µg/mL)
O=c1oc2ccccc2c(=O)n1Cc1ccccc1 | 62.5 µM (≈ 15.8 µg/mL) | Toxic | 62.5 µM (≈ 15.8 µg/mL) | 62.5 µM (≈ 15.8 µg/mL) | Toxic | 32 µM (≈ 8.1 µg/mL) | 62.5 µM (≈ 15.8 µg/mL) | 62.5 µM (≈ 15.8 µg/mL) | 32 µM (≈ 8.1 µg/mL) | Toxic | 32 µM (≈ 8.1 µg/mL)
Fc1ccc(Cn2c(=S)oc3ccc(Cl)cc3c2=S)cc1 | 8 µM (≈ 2.7 µg/mL) |  | 8 µM (≈ 2.7 µg/mL) | 16 µM (≈ 5.41 µg/mL) |  | 1 µM (≈ 0.338 µg/mL) | 16 µM (≈ 5.41 µg/mL) | 16 µM (≈ 5.41 µg/mL) | 2 µM (≈ 0.676 µg/mL) |  | 8 µM (≈ 2.7 µg/mL)
S=c1oc2c(Cl)cc(Cl)cc2c(=S)n1Cc1ccc(Cl)c(Cl)c1 | 62.5 µM (≈ 26.4 µg/mL) |  | 62.5 µM (≈ 26.4 µg/mL) | 62.5 µM (≈ 26.4 µg/mL) |  | 32 µM (≈ 13.5 µg/mL) | 62.5 µM (≈ 26.4 µg/mL) | 62.5 µM (≈ 26.4 µg/mL) | 32 µM (≈ 13.5 µg/mL) |  | 62.5 µM (≈ 26.4 µg/mL)
